The source made the active and inactive calls. No cut-off for these calls is given here.

The record followed here is ChEMBL document CHEMBL3580581, “Bisabolane Sesquiterpenoids from the Plant Endophytic Fungus Paraconiothyrium brasiliense” (J Nat Prod, 2015).

A short description of data set [1]: Cytotoxicity against human MGC cells assessed as reduction in cell viability by MTS assay. Type of data set: functional, cell-based. The procedure, abridged:
(§1)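 MTS viability assay. Cells were seeded at 5 × 10^3 per well for 24 h, then exposed to serial dilutions (5, 10, 15, 20, and 50 μM) in medium with 10% FBS and grown for the indicated duration. Controls got DMSO. MTS was added for 1 h at 37 °C and absorbance read at 490 nm. Results are % of control, with IC50 calculated.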

Data set [2] concerns MCF7. Description: Reduction in hexokinase-2 protein expression in human MCF7 cells by SDS-PAGE and Western blotting method. Particulars: TDE = time-dependent effect. The format is functional, cell-based. The procedure, abridged:
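MCF-7 cells were treated for 1, 3, 6, 12, 24 and 48 h and lysed in cold buffer. 50 μg protein was run on 10% SDS-PAGE and transferred to nitrocellulose. Membranes were probed with anti-HK2 primary antibody at 4 °C overnight, then HRP secondary for 1 h at room temperature, with ECL detection. α-Tubulin was the internal control.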

Data set [3] is described as follows: Cytotoxicity against mouse NIH/3T3 cells assessed as reduction in cell viability by MTS assay. Type of data set: cell-based. Particulars: NIH3T3. The procedure, abridged:
as §1

Data set [4] in a line: Cytotoxicity against human EC109 cells assessed as reduction in cell viability by MTS assay. Type of data set: functional, cell-based. Particulars: ECa-109. The procedure, abridged: as §1
Data set [5] deals with HaCaT. Description: Cytotoxicity against human HaCaT cells assessed as reduction in cell viability by MTS assay. Type of data set: cell-based. The procedure, abridged: as §1
Data set [6] concerns MCF7. Kind of data set: Reduction in ATP generation in human MCF7 cells at 20 uM incubated for 12 and 24 hrs. Type of data set: functional, cell-based. The procedure, abridged:
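MCF-7 cells were exposed to 20 μM for 2, 4, 6, 8, 12 and 24 h. ATP was measured with a commercial kit, quantified against an ATP standard curve and expressed as % of the control group.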

The nature of data set [7]: Cytotoxicity against human CNE1-LMP1 cells assessed as reduction in cell viability by MTS assay. Type of data set: functional, cell-based. The procedure, abridged: as §1
The test system of data set [8] is A549. Description: Cytotoxicity against human A549 cells assessed as reduction in cell viability by MTS assay. Type of data set: functional, cell-based. The procedure, abridged: as §1
In data set [9] the test system is HaCaT. Description: Toxicity in human HaCaT cells assessed as reduction in lactate secretion per 10^5 cells at 20 uM incubated for 12 hrs. Type of data set: cell-based. A digest of the protocol: (§2)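 Cells were seeded and after 24 h switched to fresh medium with 10% FBS, with or without 20 μM compound. After 12 h, supernatant glucose and lactate were measured on an automatic biochemistry analyzer. Cell numbers were counted in parallel by MTS. Rates (nmol/h/10^5 cells) were computed as the difference from blank medium divided by 12 h and by cell number. LY294002 served as positive control.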

Data set [10] has as its system A-375. Kind of data set: Cytotoxicity against human A375 cells assessed as reduction in cell viability by MTS assay. The format is functional, cell-based. The procedure, abridged: as §1
Data set [11] has as its system MCF7. Description: Reduction in glucose uptake in human MCF7 cells assessed per 10^5 cells at 20 uM incubated for 12 hrs (reference value: 5.6 nM/hr/10^5 cells). Type of data set: functional. A digest of the protocol: as §2
Data set [12] concerns HaCaT. Kind of data set: Toxicity in human HaCaT cells assessed as reduction in glucose uptake per 10^5 cells at 20 uM incubated for 12 hrs. Type of data set: cell-based. A digest of the protocol:
as §2

Data set [13] in a line: Cytotoxicity against human Hep3B2 cells assessed as reduction in cell viability by MTS assay. Type of data set: functional, cell-based, Hep 3B2. Particulars: Hep3B. A digest of the protocol: as §1
Data set [14] concerns MCF7. Kind of data set: Reduction in lactate secretion in human MCF7 cells assessed per 10^5 cells at 20 uM incubated for 12 hrs. Type of data set: functional. A digest of the protocol:
as §2

For data set [15], the system named is MCF7. Description: Cytotoxicity against human MCF7 cells assessed as reduction in cell viability by MTS assay. The format is functional, cell-based.
Data set [16] in a line: Cytotoxicity against human PANC1 cells assessed as reduction in cell viability by MTS assay. Type of data set: functional, cell-based. Particulars: PANC-1. A digest of the protocol: as §1
The test system of data set [17] is MCF7. Kind of data set: Cytotoxicity against human MCF7 cells assessed as reduction in cell viability at 50 uM by MTS assay. Type of data set: functional, cell-based. The procedure, abridged: as §1
Data set [18] relates to HaCaT. Description: Cytotoxicity against human HaCaT cells assessed as reduction in cell viability at 50 uM by MTS assay. The format is cell-based. The procedure, abridged: as §1
Another data set has as its system PANC-1. Description: Cytotoxicity against human PANC1 cells assessed as reduction in cell viability at 50 uM by MTS assay. The format is functional, cell-based. The procedure, abridged:
as §1

A further data set has as its system ECa-109. Description: Cytotoxicity against human EC109 cells assessed as reduction in cell viability at 50 uM by MTS assay. Type of data set: functional, cell-based. The procedure, abridged:
as §1

The subject of the next data set is CNE1-LMP1. Kind of data set: Cytotoxicity against human CNE1-LMP1 cells assessed as reduction in cell viability at 50 uM by MTS assay. Type of data set: functional, cell-based. The procedure, abridged: as §1
The next data set relates to MGC. Kind of data set: Cytotoxicity against human MGC cells assessed as reduction in cell viability at 50 uM by MTS assay. The format is functional, cell-based. A digest of the protocol: as §1
Data set [19] deals with A-375. Description: Cytotoxicity against human A375 cells assessed as reduction in cell viability at 50 uM by MTS assay. The format is functional, cell-based. The procedure, abridged:
as §1

For another data set, the system named is Hep 3B2. Description: Cytotoxicity against human Hep3B2 cells assessed as reduction in cell viability at 50 uM by MTS assay. Type of data set: functional, cell-based. A digest of the protocol:
as §1

Data set [20] deals with A549. Description: Cytotoxicity against human A549 cells assessed as reduction in cell viability at 50 uM by MTS assay. Type of data set: functional, cell-based. A digest of the protocol: as §1
Data set [21] in a line: Cytotoxicity against mouse NIH/3T3 cells assessed as reduction in cell viability at 50 uM by MTS assay. The format is cell-based. Particulars: nih3t3, 50 µM. A digest of the protocol:
as §1

On to `C=C1CCC(c2coc(/C=C(\C)C(N)=O)c2)CC1`, for which the IC50 in [1] was 14.7 µM; in data set [3] it was over 50 µM; in [4], over 50 µM; in the data set with HaCaT [5], over 50 µM; in data set [7] it was over 50 µM; in the data set with A549 [8] it was over 50 µM. Further, the IC50 was over 50 µM with A-375 [10], over 50000 nM in [13], 8.4 µM with MCF7 [15] and over 50 µM in data set [16]. In addition, the inhibition result in the data set with MCF7 [2] is “tde”. Also, in the data set on MCF7 [6], the inhibition entry was “Active”. The Activity result with HaCaT [9] is “Non-toxic”; with MCF7 [11] it was 4.2 nM/h; with HaCaT [12], “Non-toxic”; with MCF7 [14] it was 0.5 nM/h.

With `C/C(=C\c1cc([C@H]2CC[C@@](O)(CO)CC2)co1)C(N)=O`, the result in the data set with MCF7 [17], in the data set with PANC-1, with ECa-109, in the data set on CNE1-LMP1, in the data set with MGC and in the data set with A-375 [19] was inactive. Moreover, the result in the data set with Hep 3B2 and with A549 [20] was inactive. In addition, the Activity result (with HaCaT [18]; in data set [21]) was “Non-toxic” throughout.

Turning to `C=C1CCC(C2=C/C(=C/C(C)C(N)=O)OC2=O)CC1` (racemic), the outcome in the data set with MCF7 [17], in the data set on PANC-1, with ECa-109, in the data set on CNE1-LMP1, in the data set with MGC and with A-375 [19] was inactive. In addition, the outcome in the data set with Hep 3B2 and with A549 [20] was inactive. Besides, the Activity result (with HaCaT [18]; in data set [21]) was “Non-toxic” throughout.

Turning to `C=C1CCC(C2=C/C(=C\C(C)C(N)=O)OC2=O)CC1` (racemic), the result in the data set with MCF7 [17], in the data set on PANC-1, with ECa-109, with CNE1-LMP1, with MGC and in the data set on A-375 [19] was inactive. In addition, the result with Hep 3B2 and in the data set with A549 [20] was inactive. Also, the Activity result (with HaCaT [18]; in data set [21]) was “Non-toxic” throughout.

Take `CC(/C=C1/C=C([C@H]2CC[C@@](O)(CO)CC2)C(=O)O1)C(N)=O` (mixture of isomers): the result in the data set on MCF7 [17], in the data set on PANC-1, in the data set with ECa-109, in the data set with CNE1-LMP1, in the data set on MGC and in the data set on A-375 [19] was inactive. Further, the result in the data set on Hep 3B2 and with A549 [20] was inactive. Moreover, the Activity entry (with HaCaT [18]; in [21]) was “Non-toxic” each time.

As to `CC(=O)OC[C@]1(O)CC[C@H](C2=C/C(=C/C(C)C(N)=O)OC2=O)CC1` (mixture of isomers), the result in the data set on MCF7 [17], with PANC-1, in the data set with ECa-109, in the data set with CNE1-LMP1, in the data set with MGC and in the data set with A-375 [19] was inactive. The outcome with Hep 3B2 and with A549 [20] was inactive. Further, the Activity result (in the data set with HaCaT [18]; in [21]) was “Non-toxic” each time.

As for `CC(=O)O[C@H]1C(=O)[C@@]2(C)[C@H]([C@H](OC(=O)c3ccccc3)[C@]3(O)C[C@H](OC(=O)[C@H](O)[C@@H](NC(=O)c4ccccc4)c4ccccc4)C(C)=C1C3(C)C)[C@]1(OC(C)=O)CO[C@@H]1C[C@@H]2O` [PACLITAXEL], the half-inhibitory concentration (IC50) in data set [1] was determined as 0.0064 µM; in data set [3] it was 4.2 µM; in [4], 0.14 µM; in data set [7], 0.0042 µM; in [13] it was 0.016 nM; in [16] it was 0.0011 µM.
